An excerpt weighted towards active compounds, which were near 2% of everything screened.
E-sel inducer – E-selectin induction on HUVECs | HUVEC E-selectin immunofluorescence imaging; normalized: neutral wells 0, TNF-alpha wells 100 | activation, % at 7.58 µM | 260,000 tested, 0.37% active;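 active means mean E-selectin-positive cell signal at least 10% of the positive control, reached in at least 60% of replicates, without over 20% cell loss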
Target sequence (P16581 whole entry, looked up): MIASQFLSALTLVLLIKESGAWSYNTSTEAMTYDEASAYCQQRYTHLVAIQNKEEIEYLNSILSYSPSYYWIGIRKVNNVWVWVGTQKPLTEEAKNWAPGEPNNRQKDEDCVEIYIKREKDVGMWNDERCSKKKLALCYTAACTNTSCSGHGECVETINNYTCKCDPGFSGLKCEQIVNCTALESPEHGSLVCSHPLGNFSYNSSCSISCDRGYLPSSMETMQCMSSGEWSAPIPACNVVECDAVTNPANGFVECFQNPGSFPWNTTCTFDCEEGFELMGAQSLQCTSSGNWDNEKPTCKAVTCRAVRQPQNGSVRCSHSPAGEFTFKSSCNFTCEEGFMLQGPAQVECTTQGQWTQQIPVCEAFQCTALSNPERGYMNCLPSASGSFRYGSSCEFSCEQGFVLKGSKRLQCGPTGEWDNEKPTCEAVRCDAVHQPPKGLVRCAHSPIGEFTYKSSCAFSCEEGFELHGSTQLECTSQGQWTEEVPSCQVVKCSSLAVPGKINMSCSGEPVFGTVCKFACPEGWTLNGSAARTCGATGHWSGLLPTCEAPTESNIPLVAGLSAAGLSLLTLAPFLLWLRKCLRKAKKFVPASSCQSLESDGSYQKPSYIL
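Test system: HUVEC; input: 3,000 HUVEC/well; measured by: immunofluorescence imaging; read-out: % PE-positive cells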
RAD54 branch – blocks human RAD54 Holliday junction branch migration; Q92698; FAM/BHQ fluorescence; inhibition, % at 10.4 µM; 360,000 tested, 0.14% active; AID 602329;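 active means mean normalized replicate activity at least 40 and at least half of replicates scoring 40 or more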;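 further: 0% = median of neutral control wells and 100% = median of positive control wells; inhibitors cause a drop in the FAM fluorescence signal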
RAD52 inh – inhibitors of human RAD52 DNA annealing. P43351. recombinant RAD52 DNA annealing, FRET fluorescence. inhibition, % at 18.7 µM. 360,000 tested, 0.46% active;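 active means every replicate showing at least 50% inhibition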
XiGFP reactiv – activators of X-chromosome reactivation in mouse fibroblasts. XiGFP mouse fibroblasts, % GFP-positive cells imaging, 3 d; cells co-treated with 5-aza-dC sensitizer; scaled so ellipticine positive control = 100%. activation, % at 7.58 µM. 360,000 tested, 0.055% active;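 active means mean normalized replicate activation at least 10% and every replicate at or above 10%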;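 further: 0% = median of on-plate neutral control wells and 100% = ellipticine 6 µM median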
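Material: SV40-immortalized XiGFP fibroblast cells, line 68-5-11 | Buffer or medium: DMEM containing 5-aza-dC | Dosing: One concentration, pinned | Times: 3 d treatment, 15 min room-temperature fixation | Controls: Ellipticine 6 µM positive control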
PglD DTNB – blocks C. jejuni PglD acetyltransferase activity; AID 602405; inhibition, % at 12.5 µM; purified PglD enzyme, DTNB colorimetric CoA detection; 360,000 tested, 0.098% active; in the data active means inhibition above about 16%, passing the limit was not always enough
rRNA inh HTS – inhibits bacterial ribosomal RNA function over humanized ribosomes. E. coli WT GFP vs humanized-ribosome RFP mutants, fluorescence, 24 h; active compounds read low; DMSO median 0, no signal -100. GFP signal change (wild-type ribosome), % (test concentration not listed). 350,000 tested, 1.6% active. AID 720706;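 active means significant combined selectivity score with lowered wild-type GFP, culture density cut under 30%, mutant RFP and density less affected; inactive means any of these conditions unmet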
* marks the source's active call; other numbers are inactive results; / = no result shown; ! = not confirmed by another sample.

SMILES	E-sel inducer	RAD54 branch	RAD52 inh	XiGFP reactiv	PglD DTNB	rRNA inh HTS
CO[C@H]1CN(C)C(=O)c2cc(NC(=O)Nc3ccc(Cl)c(Cl)c3)ccc2OC[C@@H](C)NC[C@H]1C	0	31	52*	0	-8	-5
CCCNC(=O)N(C)C[C@@H]1Oc2cc(C#CCN(C)C)ccc2S(=O)(=O)N([C@@H](C)CO)C[C@@H]1C	1	0	-1	0	2	1
O=C(c1ccncc1)N1C[C@@H]2[C@H](c3ccccc31)[C@@H](CO)N2C(=O)c1ccccc1F	0	-1	2	0	1	1
CC12CCC(=O)N1C(C(=O)Nc1cc(Cl)ccc1N1CCOCC1)CS2 (stereo unspecified)	135*	6	-13	0	1	-16
Nc1nonc1-n1nnc(C(=O)N/N=C/c2ccc(O)cc2)c1COc1ccc(F)cc1	0	-4	-11	0	4	-24*
COc1ccc(NC(=O)N(C)C[C@H]2OCCCC[C@H](C)Oc3ccc(NC(=O)C4CCCCC4)cc3C(=O)N([C@H](C)CO)C[C@@H]2C)cc1	0	-4	-39	0	4	-1
Fc1ccc(-c2ccc(C3[C@@H]4CN(Cc5ccccc5)C[C@H]3N4)cc2)cc1 (stereo partly specified)	0	/	78*!	0	/	-58
Cn1nc(C(=O)NCC2COc3ccccc3O2)c2ccccc2c1=O (stereo unspecified)	2	-6	-6	0	-2	/
COc1ccc(C(=O)N/N=C/c2ccc(N3CCOCC3)s2)cc1OC	/	9	-6	0	2	-16*
Cc1[nH][nH]c(=O)c1C(c1c(C)[nH][nH]c1=O)c1cn(Cc2ccc(Cl)c(Cl)c2)c2ccccc12	/	8	-15	0	-2	-30*
COc1ccccc1N(C1=NCCCS1)S(=O)(=O)c1ccc(C(C)(C)C)cc1	5	/	-21	0	/	-16*
CNC(=O)C[C@H]1CC[C@H]2[C@H](COc3ccc(NC(=O)c4cccs4)cc3C(=O)N2C)O1	0	0	/	0	0	0
CCCNC(=O)C[C@H]1C[C@H]2c3cc(NC(=O)CC4CC4)ccc3O[C@H]2[C@@H](CO)O1	0	1	-4	0	4	1
N#C/C(=C\c1ccc(OCc2ccc(Cl)cc2)cc1)C(=O)Nc1cccc(C(=O)O)c1	/	1	0	0	2	-27*
C[C@@H]1CN([C@@H](C)CO)C(=O)c2cc(/C=C/c3ccccc3)cnc2O[C@H]1CN(C)Cc1ccncc1	0	-7	12	0	-3	-4
CC1CCC(NC(=O)CCN2C(=O)C3CC=CCC3C2=O)CC1 (stereo unspecified)	-1	3	6	0	2	4
COc1ccc(CN2CC3(CN(C(=O)C4CCC4)C3)c3c(n(C)c4cc(OC)ccc34)[C@H]2CO)cc1	0	/	-36	0	/	-2
CO[C@H]1CN(C)C(=O)c2ccc(NC(=O)Nc3cc(Cl)cc(Cl)c3)cc2OC[C@H](C)NC[C@@H]1C	0	/	37	0	/	-60
COc1cccc(C#Cc2ccc([C@@H]3[C@@H](CO)N4C(=O)CN(C(=O)c5ccncc5)C[C@@H]34)cc2)c1	0	/	-11	0	/	2
O=S(=O)(c1ccccc1)N1C[C@@H]2N[C@H](C1)C2c1ccc(-c2ccccc2)cc1 (stereo partly specified)	0	/	73*!	0	/	-56
CO[C@H]1CN(C)C(=O)c2cc(NS(=O)(=O)CC(F)(F)F)ccc2OC[C@H](C)N(Cc2nccs2)C[C@@H]1C	0	4	0	1	1	1
O=C(COc1ccc(Cl)cc1)Nc1nc(-c2ccncc2)cs1	0	-6	-14	2	5	0
